Common to all, as to type: ADME
Data set [1] deals with T1, Cytochrome P450 4F2 (Homo sapiens, UniProt P78329).
T1 sequence (P78329 whole entry): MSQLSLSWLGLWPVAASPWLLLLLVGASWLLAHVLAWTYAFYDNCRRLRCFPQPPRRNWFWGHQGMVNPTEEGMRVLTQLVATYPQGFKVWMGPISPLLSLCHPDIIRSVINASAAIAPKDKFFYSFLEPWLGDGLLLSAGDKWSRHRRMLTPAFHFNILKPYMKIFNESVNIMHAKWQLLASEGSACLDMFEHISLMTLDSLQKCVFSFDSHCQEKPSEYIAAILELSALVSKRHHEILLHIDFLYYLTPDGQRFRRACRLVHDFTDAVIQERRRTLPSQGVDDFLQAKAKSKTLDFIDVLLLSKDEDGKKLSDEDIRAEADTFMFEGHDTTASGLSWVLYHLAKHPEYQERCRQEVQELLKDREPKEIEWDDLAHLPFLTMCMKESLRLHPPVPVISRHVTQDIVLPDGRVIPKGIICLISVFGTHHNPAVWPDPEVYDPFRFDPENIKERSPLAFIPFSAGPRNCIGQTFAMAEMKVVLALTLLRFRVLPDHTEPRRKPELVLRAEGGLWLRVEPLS
In words: Drug level assessed as recombinant human CYP4F2 expressed in insect cell microsomes-mediated compound formation treated with BSA bound d6-alpha-tocopheryl quinone at 10 uM preincubated for 10 mins followed by NADPH addition measured after 20 mins in presence of recombinant human CYP reductase and cytochrome b5 by LS-MS analysis. The following applies: recombinant enzyme. In a few lines: (§1)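 Insect cell microsomes co-expressing recombinant human CYP4F2, cytochrome b5 and NADPH P450 reductase (100 pmol CYP/mL) in 100 mM KH2PO4 pH 7.2 with d6-αTQ–BSA complex (10 μM). Preincubated 10 min at 37 °C, then NADPH added to 1 mM final; 20 min at 37 °C, then chilled on ice. Internal standard d0-ω-hydroxy-αTQ added, extracted with ethyl acetate then hexanes:MTBE. Products identified by reversed-phase C18 LC-MS retention time and mass spectra.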

Data set [2] concerns the target T1, Cytochrome P450 4F2. In words: Drug level in human liver microsomes treated with BSA bound d6-alpha-tocopheryl quinone assessed as CYP4F2-mediated compound formation at 4.4 mM preincubated for 10 mins followed by NADPH addition measured after 20 mins by LS-MS analysis. An outline of the steps: (§2)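 Pooled human liver microsomes (20 mg/ml protein) in 100 mM KH2PO4 pH 7.2. d6-αTQ–BSA complex added from a 4.4 mM stock. Preincubated 10 min at 37 °C, then NADPH added to 1 mM final (NAD at 1 mM if used); 20 min at 37 °C, then chilled on ice. d0-ω-hydroxy-αTQ added as internal standard, extracted with ethyl acetate then hexanes:MTBE. Read-out by positive-ion C18 LC-MS.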

Data set [3] has as its target T1, Cytochrome P450 4F2. In words: Drug level in human liver microsomes treated with BSA bound d6-alpha-tocopheryl quinone assessed as CYP4F2-mediated compound formation by measuring compound retention time at 4.4 mM preincubated for 10 mins followed by NADPH addition measured after 20 mins by LS-MS analysis. In a few lines:
as §2

Data set [4] deals with T1, Cytochrome P450 4F2. In words: Drug level assessed as recombinant human CYP4F2 expressed in insect cell microsomes-mediated compound formation by measuring compound retention time treated with BSA bound d6-alpha-tocopheryl quinone at 10 uM preincubated for 10 mins followed by NADPH addition measured after 20 mins in presence of recombinant human CYP reductase and cytochrome b5 by LS-MS analysis. Particulars: recombinant enzyme. An outline of the steps:
as §1

As to `[2H]C([2H])([2H])C1=C(C)C(=O)C(CC[C@](C)(O)CCC[C@H](C)CCC[C@H](C)CCCC(C)CO)=C(C([2H])([2H])[2H])C1=O` (stereo not given in full), the Drug metabolism entry in data set [1] and in data set [2] was “Metabolite_Detected” throughout. Further, the Retention_time in data set [3] and in data set [4] was 8.8 min in each case.

`[2H]C([2H])([2H])C1=C(C)C(=O)C(CC[C@](C)(O)CCC[C@H](C)CCC[C@H](C)CCCC(C)C(=O)O)=C(C([2H])([2H])[2H])C1=O` (stereo not given in full): the Drug metabolism result in data set [1] and in data set [2] was “Metabolite_Detected” each time. Further, the Retention_time is reported as 7.1 min in data set [3] and 7.42 min in data set [4].

In the case of `[2H]C([2H])([2H])C1=C(C)C(=O)C(CC[C@](C)(O)CCC[C@H](C)CCC[C@H](C)CCCC(C)C)=C(C([2H])([2H])[2H])C1=O`, the Drug metabolism result in data set [2] is recorded as “Metabolite_Detected”. For the same compound, the Retention_time in data set [3] worked out at 11.87 min.

The values above are taken from ChEMBL document CHEMBL4265989, “ω-Hydroxylation of α-tocopheryl quinone reveals a dual function for cytochrome P450-4F2 in vitamin E metabolism” (Bioorg Med Chem, 2018).
